Assay results taken from article PMC6061410 (Clinical Drug Investigation, 2018).

Test system: healthy young and healthy elderly subjects
Test: Safety and tolerability
Format: in vivo, human
Details: young
Procedure, shortened: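 Adverse events were recorded by system organ class and preferred term in the treated set. This was 84 healthy young or elderly subjects randomised 3:1 to oral drug or placebo over 14 days, across seven ascending dose groups with a safety review before each escalation. Changes were assessed against the last pre-dose baseline measurement.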

SMILES: C[C@@H](Oc1ccc(S(C)(=O)=O)cc1C(=O)N1C[C@@H]2C[C@]2(c2cc(C(F)(F)F)on2)C1)C(F)(F)F [BI 425809]
- Gastrointestinal disorders (part 1, 25 mg QD): 3 (33.3) n (%)
- General disorders and administration site conditions (part 1, 25 mg QD): 0 (–) n (%)
- Headache (part 1, 25 mg QD): 3 (33.3) n (%)
- Infections and infestations (part 1, 25 mg QD): 2 (22.2) n (%)
- Insomnia (part 1, 25 mg QD): 0 (–) n (%)
- Musculoskeletal and connective tissue disorders (part 1, 25 mg QD): 0 (–) n (%)
- Nasopharyngitis (part 1, 25 mg QD): 2 (22.2) n (%)
- Nervous system disorder (part 1, 25 mg QD): 3 (33.3) n (%)
- Ocular discomfort (part 1, 25 mg QD): 0 (–) n (%)
- Psychiatric disorders (part 1, 25 mg QD): 1 (11.1) n (%)
- Subjects with AEs leading to study discontinuation (part 1, 25 mg QD): 0 (–) n (%)
- Subjects with investigator-defined drug-related AEs (part 1, 25 mg QD): 6 (66.7) n (%)
- Total with AEs (part 1, 25 mg QD): 7 (77.8) n (%)
- Vision blurred (part 1, 25 mg QD): 2 (22.2) n (%)
- Dizziness (part 1, 50 mg QD): 1 (11.1) n (%)
- Eye disorders (part 1, 50 mg QD): 3 (33.3) n (%)
- Gastrointestinal disorders (part 1, 50 mg QD): 0 (–) n (%)
- General disorders and administration site conditions (part 1, 50 mg QD): 2 (22.2) n (%)
- Headache (part 1, 50 mg QD): 3 (33.3) n (%)
- Infections and infestations (part 1, 50 mg QD): 1 (11.1) n (%)
- Insomnia (part 1, 50 mg QD): 0 (–) n (%)
- Musculoskeletal and connective tissue disorders (part 1, 50 mg QD): 1 (11.1) n (%)
- Nasopharyngitis (part 1, 50 mg QD): 0 (–) n (%)
- Nervous system disorder (part 1, 50 mg QD): 3 (33.3) n (%)
- Ocular discomfort (part 1, 50 mg QD): 0 (–) n (%)
- Psychiatric disorders (part 1, 50 mg QD): 0 (–) n (%)
- Subjects with AEs leading to study discontinuation (part 1, 50 mg QD): 0 (–) n (%)
- Subjects with investigator-defined drug-related AEs (part 1, 50 mg QD): 6 (66.7) n (%)
- Total with AEs (part 1, 50 mg QD): 6 (66.7) n (%)
- Vision blurred (part 1, 50 mg QD): 1 (11.1) n (%)
- Dizziness (part 1, 75 mg BID): 2 (22.2) n (%)
- Eye disorders (part 1, 75 mg BID): 2 (22.2) n (%)
- Gastrointestinal disorders (part 1, 75 mg BID): 0 (–) n (%)
- General disorders and administration site conditions (part 1, 75 mg BID): 1 (11.1) n (%)
- Headache (part 1, 75 mg BID): 0 (–) n (%)
- Infections and infestations (part 1, 75 mg BID): 0 (–) n (%)
- Insomnia (part 1, 75 mg BID): 3 (33.3) n (%)
- Musculoskeletal and connective tissue disorders (part 1, 75 mg BID): 0 (–) n (%)
- Nasopharyngitis (part 1, 75 mg BID): 0 (–) n (%)
- Nervous system disorder (part 1, 75 mg BID): 2 (22.2) n (%)
- Ocular discomfort (part 1, 75 mg BID): 2 (22.2) n (%)
- Psychiatric disorders (part 1, 75 mg BID): 3 (33.3) n (%)
- Subjects with AEs leading to study discontinuation (part 1, 75 mg BID): 0 (–) n (%)
- Subjects with investigator-defined drug-related AEs (part 1, 75 mg BID): 6 (66.7) n (%)
- Total with AEs (part 1, 75 mg BID): 6 (66.7) n (%)
- Vision blurred (part 1, 75 mg BID): 0 (–) n (%)
- Dizziness (part 1, 75 mg QD): 3 (33.3) n (%)
- Eye disorders (part 1, 75 mg QD): 0 (–) n (%)
- Fatigue (part 1, 75 mg QD): 1 (11.1) n (%)
- Gastrointestinal disorders (part 1, 75 mg QD): 2 (22.2) n (%)
- General disorders and administration site conditions (part 1, 75 mg QD): 1 (11.1) n (%)
- Headache (part 1, 75 mg QD): 4 (44.4) n (%)
- Infections and infestations (part 1, 75 mg QD): 1 (11.1) n (%)
- Insomnia (part 1, 75 mg QD): 0 (–) n (%)
- Musculoskeletal and connective tissue disorders (part 1, 75 mg QD): 1 (11.1) n (%)
- Nasopharyngitis (part 1, 75 mg QD): 1 (11.1) n (%)
- Nervous system disorder (part 1, 75 mg QD): 5 (55.6) n (%)
- Ocular discomfort (part 1, 75 mg QD): 0 (–) n (%)
- Psychiatric disorders (part 1, 75 mg QD): 0 (–) n (%)
- Subjects with AEs leading to study discontinuation (part 1, 75 mg QD): 0 (–) n (%)
- Subjects with investigator-defined drug-related AEs (part 1, 75 mg QD): 5 (55.6) n (%)
- Total with AEs (part 1, 75 mg QD): 6 (66.7) n (%)
- Vision blurred (part 1, 75 mg QD): 0 (–) n (%)
- Dizziness (part 1, Total BI n = 45): 7 (15.6) n (%)
- Eye disorders (part 1, Total BI n = 45): 7 (15.6) n (%)
- Fatigue (part 1, Total BI n = 45): 1 (2.2) n (%)
- Gastrointestinal disorders (part 1, Total BI n = 45): 5 (11.1) n (%)
- General disorders and administration site conditions (part 1, Total BI n = 45): 4 (8.9) n (%)
- Headache (part 1, Total BI n = 45): 13 (28.9) n (%)
- Infections and infestations (part 1, Total BI n = 45): 5 (11.1) n (%)
- Insomnia (part 1, Total BI n = 45): 3 (6.7) n (%)
- Musculoskeletal and connective tissue disorders (part 1, Total BI n = 45): 3 (6.7) n (%)
- Nasopharyngitis (part 1, Total BI n = 45): 3 (6.7) n (%)
- Nervous system disorder (part 1, Total BI n = 45): 17 (37.8) n (%)
- Ocular discomfort (part 1, Total BI n = 45): 2 (4.4) n (%)
- Psychiatric disorders (part 1, Total BI n = 45): 4 (8.9) n (%)
- Subjects with AEs leading to study discontinuation (part 1, Total BI n = 45): 0 (–) n (%)
- Subjects with investigator-defined drug-related AEs (part 1, Total BI n = 45): 27 (60.0) n (%)
- Total with AEs (part 1, Total BI n = 45): 30 (66.7) n (%)
- Vision blurred (part 1, Total BI n = 45): 3 (6.7) n (%)
- Eye disorders (parts 1 and 2, BI n = 57): 7 (12.3) n (%)
- Gastrointestinal disorders (parts 1 and 2, BI n = 57): 5 (8.8) n (%)
- General disorders and administration site conditions (parts 1 and 2, BI n = 57): 4 (7.0) n (%)
- Infections and infestations (parts 1 and 2, BI n = 57): 6 (10.5) n (%)
- Musculoskeletal and connective tissue disorders (parts 1 and 2, BI n = 57): 3 (5.3) n (%)
- Nervous system disorder (parts 1 and 2, BI n = 57): 18 (31.6) n (%)
- Psychiatric disorders (parts 1 and 2, BI n = 57): 4 (7.0) n (%)
- Subjects with AEs leading to study discontinuation (parts 1 and 2, BI n = 57): 0 (–) n (%)
- Subjects with investigator-defined drug-related AEs (parts 1 and 2, BI n = 57): 27 (47.4) n (%)
- Total with AEs (parts 1 and 2, BI n = 57): 32 (56.1) n (%)
